Test results reported in PubChem BioAssay.
The source made the active and inactive calls.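 The calls were made as follows, unless noted: active = duplicate-averaged activation above buffer control mean plus 5 SD of those controls; inactive = the rest.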

What was measured:
[1] = thallium flux activation in parental CHO cells, counter-screen for KCNQ1 potentiator project (AID 493006); settings: parental CHO-K1 cells, FluxOR thallium flux, at 10 µM; hits give high values;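 as to activation: fluorescence ratio of max minus min over baseline after K+ and Tl+ depolarization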
Outline: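 Benchmarks – buffer and R-L3 controls · Assay system – untransfected host CHO-K1 cells with FluxOR thallium dye · Measure – fluorescence change ratio scaled 0% buffer, 100% R-L3 · Technique – kinetic thallium-flux fluorescence · Timing – overnight 37 °C plating, 90 min RT dye, 20 min compound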

[2] = biological target: Potassium voltage-gated channel subfamily KQT member 1 (Homo sapiens) (UniProt P51787); test: KCNQ1 potassium channel potentiators, confirmation, FluxOR thallium flux, CHO cells, duplicates (AID 493007;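 active = potentiation averaged over duplicate wells exceeding buffer-only control mean by more than 3 SD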;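 as to outcome: cells depolarized by a potassium plus thallium sulfate stimulus after compound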); settings: KCNQ1 cell line, FluxOR thallium flux fluorescence, at 10 µM; hits give high values, % of reference activator effect, buffer zero
Outline: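 Material: CHO cells stably expressing the KCNQ1 potassium channel / Times: dye 90 min then compound 20 min, both at room temperature / Detection: kinetic thallium influx fluorescence with FluxOR dye, 10 s baseline, 110 s post-stimulus / Benchmarks: buffer-only wells as 0% and R-L3 activator as 100% / Replicates: each compound tested in duplicate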

[3] = biological target: Potassium voltage-gated channel subfamily KQT member 2 (Rattus norvegicus) (UniProt O88943); test: rat KCNQ2 channel potentiation, selectivity assay for KCNQ1 potentiator project, KCNQ2-CHO-K1 cells (AID 493009;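 active = mean duplicate potentiation above the buffer control mean plus 5 SD of buffer wells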;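 also: assay conditions were tuned for KCNQ1 rather than KCNQ2 modulators; signal is max minus min fluorescence divided by baseline after thallium stimulus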); settings: FluxOR thallium flux fluorescence, at 10 µM; hits give high values, scaled: buffer 0, activator control 100
[4] = biological target: Potassium voltage-gated channel subfamily KQT member 1 (Homo sapiens) (UniProt P51787); test: KCNQ1 channel current potentiators, confirmation, orthogonal assay for KCNQ1 potentiator project, IonWorks patch clamp, KCNQ1-CHO cells (AID 493184;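 active = current rise at least 3 SD above the untreated control mean in each of two repeat wells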;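 as to current potentiation: percent change of the same well's current before compound addition so 0% = no change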); settings: automated patch clamp current, at 10 µM; hits give high values
Outline: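 Probe or stimulus: depolarizing pulse to +40 mV from -90 mV; Material: CHO cells carrying KCNQ1; Compound: one dose, 10 µM final; Signal: automated voltage clamp, amphotericin B perforated patch; Read-out basis: percent current increase versus pre-compound level; Buffer or medium: pH 7.4 external bath; Replication: duplicates.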

Chain of Potassium voltage-gated channel subfamily KQT member 1 (Homo sapiens) (P51787 whole entry, looked up): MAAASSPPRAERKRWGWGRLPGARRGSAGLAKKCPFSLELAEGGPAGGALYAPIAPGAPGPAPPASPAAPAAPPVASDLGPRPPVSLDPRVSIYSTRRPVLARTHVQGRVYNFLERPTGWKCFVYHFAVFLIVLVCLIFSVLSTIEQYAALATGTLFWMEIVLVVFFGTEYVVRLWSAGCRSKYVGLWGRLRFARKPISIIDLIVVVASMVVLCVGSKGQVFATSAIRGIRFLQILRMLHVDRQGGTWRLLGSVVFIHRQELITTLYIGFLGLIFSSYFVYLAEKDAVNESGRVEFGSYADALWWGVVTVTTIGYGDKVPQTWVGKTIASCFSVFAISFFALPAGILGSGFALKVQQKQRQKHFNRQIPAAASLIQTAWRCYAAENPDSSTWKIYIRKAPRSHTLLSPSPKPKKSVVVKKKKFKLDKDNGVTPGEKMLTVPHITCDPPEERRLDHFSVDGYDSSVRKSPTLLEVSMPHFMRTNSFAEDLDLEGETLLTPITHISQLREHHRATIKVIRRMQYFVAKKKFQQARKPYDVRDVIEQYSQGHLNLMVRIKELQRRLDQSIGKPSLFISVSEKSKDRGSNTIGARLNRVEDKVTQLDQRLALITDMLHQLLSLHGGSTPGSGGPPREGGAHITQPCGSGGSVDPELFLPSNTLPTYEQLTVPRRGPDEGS
Chain of Potassium voltage-gated channel subfamily KQT member 2 (Rattus norvegicus) (O88943 whole entry, looked up): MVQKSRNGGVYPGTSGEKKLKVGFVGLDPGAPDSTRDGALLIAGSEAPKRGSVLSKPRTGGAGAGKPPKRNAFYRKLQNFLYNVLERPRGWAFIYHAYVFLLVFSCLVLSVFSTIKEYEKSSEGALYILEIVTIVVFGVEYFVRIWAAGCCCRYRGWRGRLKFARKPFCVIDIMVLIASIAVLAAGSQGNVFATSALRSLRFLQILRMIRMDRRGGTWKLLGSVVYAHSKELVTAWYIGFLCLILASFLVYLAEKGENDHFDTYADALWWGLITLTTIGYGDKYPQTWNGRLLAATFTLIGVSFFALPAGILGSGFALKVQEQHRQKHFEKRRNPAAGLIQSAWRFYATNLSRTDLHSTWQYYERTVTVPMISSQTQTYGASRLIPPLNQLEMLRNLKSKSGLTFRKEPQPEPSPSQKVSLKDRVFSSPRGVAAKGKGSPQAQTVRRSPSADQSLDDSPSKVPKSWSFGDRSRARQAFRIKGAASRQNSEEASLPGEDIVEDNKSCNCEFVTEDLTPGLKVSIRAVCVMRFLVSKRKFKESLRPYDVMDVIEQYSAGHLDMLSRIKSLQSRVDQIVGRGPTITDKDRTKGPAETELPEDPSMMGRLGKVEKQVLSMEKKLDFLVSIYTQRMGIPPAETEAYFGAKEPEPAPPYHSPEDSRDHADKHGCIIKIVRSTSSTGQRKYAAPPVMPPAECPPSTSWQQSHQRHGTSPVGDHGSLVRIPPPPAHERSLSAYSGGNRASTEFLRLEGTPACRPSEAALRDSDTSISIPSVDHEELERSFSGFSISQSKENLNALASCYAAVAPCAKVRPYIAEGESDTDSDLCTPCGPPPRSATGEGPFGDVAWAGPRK

CCN(CC)S(=O)(=O)c1cc(OC)ccc1N=Nc1ccc(O)c2ncccc12
outcome [1]: inactive | potentiation [2]: 37.5% (active) | potentiation [3]: 148% (active) | outcome [4]: inactive

COc1ccc(/C=N\NC(=S)SCN2C(=O)C3CCC(C)(C2=O)C3(C)C)cc1 (stereo not given)
outcome [1]: inactive | outcome [2]: inactive | outcome [3]: inactive | outcome [4]: inactive

CC(C)(C)c1cc(C(=O)NNC(=O)c2ccc(Cl)cc2)no1
activation [1]: 200% (active) | potentiation [2]: 86.5% (active) | potentiation [3]: 257% (active) | outcome [4]: inactive

Cc1cc(-c2csc3nc[nH]c(=S)c23)cc(C)c1C
activation [1]: 286% (active) | potentiation [2]: 255% (active) | potentiation [3]: 408% (active) | outcome [4]: inactive

CC(C)(C)c1cc(-c2csc(Nc3ccccc3)[n+]2Cc2ccc(C(=O)O)cc2)cc(C(C)(C)C)c1O
activation [1]: 327% (active) | potentiation [2]: 54.5% (active) | potentiation [3]: 198% (active) | outcome [4]: inactive

S=c1nc(C2CCCCC2)[nH]c2ccccc12
activation [1]: 138% (active) | potentiation [2]: 22.5% (active) | potentiation [3]: 160% (active) | outcome [4]: inactive

C=CCOc1c(Br)cc(/C=N/Nc2ccc(C(=O)O)cc2)cc1OCC
outcome [1]: inactive | outcome [2]: inactive | outcome [3]: inactive | outcome [4]: inactive

CCOc1ccc(NC(=O)Cn2sc3nc(C)cc(C)c3c2=O)cc1
activation [1]: 142% (active) | outcome [2]: inactive | outcome [3]: inactive | outcome [4]: inactive

Cc1cccc(-n2c(=S)[nH]c3sc4c(c3c2=O)CCc2ccccc2-4)c1
activation [1]: 240% (active) | potentiation [2]: 149% (active) | potentiation [3]: 330% (active) | outcome [4]: inactive

O=C(CN1CCCC1)Nc1ccc2c(c1)CCC2
outcome [1]: inactive | outcome [2]: inactive | outcome [3]: inactive | outcome [4]: inactive

Cc1cc(S(=O)(=O)N2CCOCC2)ccc1OCC(=O)Nc1ccc(Br)cc1F
outcome [1]: inactive | outcome [2]: inactive | outcome [3]: inactive | outcome [4]: inactive

CC(C)(C)NC(=O)C(=O)NNC(=O)C12CC3CC(CC(C3)C1)C2
activation [1]: 178% (active) | potentiation [2]: 40% (active) | potentiation [3]: 192% (active) | outcome [4]: inactive

CC1(C)CC[C@]2(C(=O)O)CC[C@]3(C)C(=CCC4[C@@]5(C)CC[C@H](O)C(C)(C)C5[C@H](O)C[C@]43C)[C@@H]2C1 (stereo not given in full)
activation [1]: 184% (active) | potentiation [2]: 40.5% (active) | potentiation [3]: 182% (active) | outcome [4]: inactive

O=S(=O)(Nc1ccccc1Cl)c1ccc(NS(=O)(=O)c2cccs2)cc1
outcome [1]: inactive | potentiation [2]: 26.5% (active) | outcome [3]: inactive | outcome [4]: inactive

O=C(CNC(=O)c1ccccc1)NCc1ccc(Cl)cc1
outcome [1]: inactive | outcome [2]: inactive | outcome [3]: inactive | outcome [4]: inactive

Nc1nonc1C(=O)NCCN=Cc1cc(Cc2ccccc2)cc(Br)c1O
outcome [1]: inactive | outcome [2]: inactive | outcome [3]: inactive | outcome [4]: inactive

COC(=O)C1C(c2ccc(OC)c(OC)c2)NC(c2ccc(OC)c(OC)c2)C(C(=O)OC)S1(=O)=O (stereo not given)
outcome [1]: inactive | outcome [2]: inactive | outcome [3]: inactive | outcome [4]: inactive

COc1ccc(OCc2cc(C(=O)N(C)CC3CCCCO3)no2)c(Cl)c1 (stereo not given)
outcome [1]: inactive | potentiation [2]: 17.5% (active) | outcome [3]: inactive | outcome [4]: inactive

COc1ccc(C)cc1-n1c(SCC(=O)Nc2cc(C)on2)nc2ccccc2c1=O
outcome [1]: inactive | outcome [2]: inactive | outcome [3]: inactive | outcome [4]: inactive

COc1ccc(/C=C2\SC(=Nc3ccccc3OC)NC2=O)cc1
outcome [1]: inactive | outcome [2]: inactive | outcome [3]: inactive | outcome [4]: inactive

COc1cccc2sc(Nc3nnc(-c4ccc(F)cc4)o3)nc12
activation [1]: 394% (active) | potentiation [2]: 202% (active) | potentiation [3]: 521% (active) | outcome [4]: inactive

O=Cc1ccc2noc(-c3ccc(Cl)cc3)c2c1
outcome [1]: inactive | outcome [2]: inactive | outcome [3]: inactive | outcome [4]: inactive

CCC1(C)Cc2c(sc3nc(SC)[nH]c(=S)c23)CO1 (stereo not given)
activation [1]: 550% (active) | potentiation [2]: 194% (active) | potentiation [3]: 534% (active) | outcome [4]: inactive

O=C(Nc1nnc(-c2ccc(Cl)cc2)o1)c1ccccc1Br
activation [1]: 228% (active) | potentiation [2]: 86.5% (active) | potentiation [3]: 234% (active) | outcome [4]: inactive

CCCCn1c(N)c(C(=S)NC(=O)CC(C)(C)C)c(=O)n(C)c1=O
activation [1]: 140% (active) | potentiation [2]: 37.5% (active) | potentiation [3]: 148% (active) | outcome [4]: inactive

O=C(CSc1nc(=O)n2ccccc2n1)NCc1ccccc1
outcome [1]: inactive | outcome [2]: inactive | outcome [3]: inactive | outcome [4]: inactive

C=CCn1c(O)c(N=NC(=S)Nc2ccc(OC)c(Cl)c2)c2ccccc21
activation [1]: 191% (active) | potentiation [2]: 57% (active) | potentiation [3]: 215% (active) | outcome [4]: inactive

S=c1[nH]c(-c2ccccc2)cs1
activation [1]: 380% (active) | potentiation [2]: 184% (active) | potentiation [3]: 464% (active) | outcome [4]: inactive

O=C(Nc1ccc(C(=O)O)cc1)/C(=C\c1ccc2c(c1)OCO2)NC(=O)c1ccc(Br)cc1
outcome [1]: inactive | outcome [2]: inactive | outcome [3]: inactive | outcome [4]: inactive

CCc1cc2c(=O)[nH]c(-c3ccccn3)nc2s1
outcome [1]: inactive | potentiation [2]: 26% (active) | potentiation [3]: 226% (active) | outcome [4]: inactive

COc1ccccc1N1C(=NC(=O)C(C)Oc2ccccc2)SC2CS(=O)(=O)CC21 (stereo not given)
outcome [1]: inactive | outcome [2]: inactive | outcome [3]: inactive | outcome [4]: inactive

Cc1cc(C)nc(N(C#N)CC(=O)c2ccccc2)n1
outcome [1]: inactive | outcome [2]: inactive | outcome [3]: inactive | outcome [4]: inactive

O=C(c1cccc(-c2ccccc2F)c1)N1CC[C@@H](N2CCC(O)CC2)[C@H](O)C1
outcome [1]: inactive | outcome [2]: inactive | outcome [3]: inactive | outcome [4]: inactive

CC(C)(C)NC(=O)C(=O)NNC(=O)COc1ccc(Br)cc1
activation [1]: 227% (active) | potentiation [2]: 53% (active) | potentiation [3]: 215% (active) | outcome [4]: inactive

O=C1CN(S(=O)(=O)c2ccccc2)CC(=O)N1CCc1ccccc1
outcome [1]: inactive | outcome [2]: inactive | outcome [3]: inactive | outcome [4]: inactive

COc1ccc(NC(=S)NC(=O)c2ccccc2Cl)cc1
outcome [1]: inactive | outcome [2]: inactive | outcome [3]: inactive | outcome [4]: inactive

COc1cccc(OC)c1C(=O)Nc1cccc(-c2ccc3nncn3n2)c1
outcome [1]: inactive | outcome [2]: inactive | outcome [3]: inactive | outcome [4]: inactive

O=C(NNC(=S)NC(=O)c1ccco1)c1ccc(F)cc1
activation [1]: 198% (active) | potentiation [2]: 69% (active) | potentiation [3]: 232% (active) | outcome [4]: inactive

COc1ccc(CN2C(=O)C(C)S/C2=N/N=C/c2ccco2)cc1 (stereo not given)
outcome [1]: inactive | outcome [2]: inactive | outcome [3]: inactive | outcome [4]: inactive

N#Cc1ccc(-c2nc3cc(Cl)ccc3c(=O)n2O)cc1
activation [1]: 189% (active) | potentiation [2]: 29.5% (active) | potentiation [3]: 176% (active) | outcome [4]: inactive

COC(=O)c1sc(-c2ccccc2)cc1NC(=O)C1CC1
outcome [1]: inactive | outcome [2]: inactive | outcome [3]: inactive | outcome [4]: inactive

CCCc1cc(=O)[nH]c(SCC(=O)NC(=O)c2ccccc2)n1
outcome [1]: inactive | outcome [2]: inactive | outcome [3]: inactive | outcome [4]: inactive

Cc1ccc(C)c(NC(=S)N/N=C2/CCCCc3ccccc32)c1
activation [1]: 140% (active) | potentiation [2]: 37% (active) | potentiation [3]: 164% (active) | outcome [4]: inactive

COC(=O)CSc1nc(N)c2c3c(sc2n1)C(c1ccccc1)SC(c1ccccc1)C3 (stereo not given)
outcome [1]: inactive | outcome [2]: inactive | outcome [3]: inactive | outcome [4]: inactive

COc1ccc(/C=C2/S/C(=N/N=C3\CC4CCC3(C)C4(C)C)NC2=O)cc1 (stereo not given)
outcome [1]: inactive | potentiation [2]: 21% (active) | potentiation [3]: 186% (active) | outcome [4]: inactive

OC[C@H]1O[C@H](OC[C@H]2O[C@H](OC[C@H]3O[C@H](O[C@]4(CO)O[C@H](CO)[C@@H](O)[C@@H]4O)[C@H](O)[C@@H](O)[C@@H]3O)[C@H](O)[C@@H](O)[C@H]2O)[C@H](O)[C@@H](O)[C@H]1O
outcome [1]: inactive | outcome [2]: inactive | outcome [3]: inactive | outcome [4]: inactive

CCCCCc1ccc(C(=O)CCCC)c(=S)[nH]1
activation [1]: 277% (active) | potentiation [2]: 154% (active) | potentiation [3]: 300% (active) | outcome [4]: inactive

CSc1nnc(-c2ccccc2)o1
outcome [1]: inactive | outcome [2]: inactive | outcome [3]: inactive | outcome [4]: inactive

O=C(NC(=S)N1CCN(c2nc(-c3ccccc3)cs2)CC1)c1cncc(Br)c1
activation [1]: 384% (active) | potentiation [2]: 223% (active) | potentiation [3]: 505% (active) | outcome [4]: inactive

C=CCn1c(SCc2ccc(C(=O)O)cc2)nc2sc(C)c(C)c2c1=O
activation [1]: 216% (active) | potentiation [2]: 72.5% (active) | potentiation [3]: 236% (active) | outcome [4]: inactive

Cc1ccc(C(=O)Sc2cccccc2=O)cc1
activation [1]: 230% (active) | potentiation [2]: 37.5% (active) | potentiation [3]: 228% (active) | outcome [4]: inactive

Cc1[nH]n(-c2ccccc2)c(=O)c1N=Nc1nccs1
activation [1]: 816% (active) | potentiation [2]: 418% (active) | potentiation [3]: 787% (active) | current potentiation [4]: 20.9% (active)

Cc1ccc(/C=C/C(=O)c2ccccc(=O)c2O)cc1C
activation [1]: 174% (active) | potentiation [2]: 56.5% (active) | potentiation [3]: 276% (active) | outcome [4]: inactive

CCn1c(CC(=O)Nc2ccccc2)nnc1SCC(=O)Nc1nncs1
outcome [1]: inactive | outcome [2]: inactive | outcome [3]: inactive | outcome [4]: inactive

Cc1ccccc1CC(=O)NC1CCN(Cc2ccccc2)CC1
outcome [1]: inactive | outcome [2]: inactive | outcome [3]: inactive | outcome [4]: inactive

C=C(C)CNC(=O)c1ccc(OC2CCN(C(=O)COC)CC2)cc1
outcome [1]: inactive | outcome [2]: inactive | outcome [3]: inactive | outcome [4]: inactive

O=C(c1c[nH]c(C(=O)C(Cl)(Cl)Cl)c1)c1ccc(F)cc1Cl
activation [1]: 145% (active) | potentiation [2]: 47% (active) | potentiation [3]: 160% (active) | outcome [4]: inactive

Cc1ccccc1-c1nc(Cc2ccc(Cl)cc2)no1
outcome [1]: inactive | outcome [2]: inactive | outcome [3]: inactive | outcome [4]: inactive

CCOC(=O)c1sc2ncnc(NCc3ccco3)c2c1C
activation [1]: 332% (active) | potentiation [2]: 152% (active) | potentiation [3]: 358% (active) | outcome [4]: inactive

CC(=O)c1cccc(NC(=S)NC(=O)c2ccc(Cl)cc2)c1
outcome [1]: inactive | outcome [2]: inactive | outcome [3]: inactive | outcome [4]: inactive
